Calls of active or inactive are those of the source. The rule behind the calls is not given here.
Columns and labels:
SW-620 [1] = experiment: Induction of cell cycle arrest in human SW620 cells assessed as G2/M phase cells at 10 uM after 24 hrs by PI-staining based flow cytometric analysis (reference value: 9.3 +/- 2.6%); format: functional
SW-620 [2] = experiment: Induction of apoptosis in human SW620 cells assessed as caspase9 activation at 10 uM after 24 to 48 hrs by caspase protease assay; format: functional, cell-based
Summary of the method: (§1)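 Compound at 5 µM on SK-BR-3 and 10 µM on SW620. Cells harvested after 24 and 48 h, washed in PBS, lysed 10 min on ice, centrifuged. Lysate diluted to 3 mg/mL protein and mixed with DTT-containing reaction buffer and caspase-3, -8 or -9 substrate. Incubated 90 min at 37 °C in the dark. Absorbance read at 405 nm, duplicates, compared with untreated control.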

SW-620 [3] = experiment: Induction of apoptosis in human SW620 cells assessed as caspase3 activation at 10 uM after 24 to 48 hrs by caspase protease assay; format: functional, cell-based; summary of the method: as §1
SW-620 [4] = experiment: Induction of cell cycle arrest in human SW620 cells assessed as G2/M phase cells at 10 uM after 48 hrs by PI-staining based flow cytometric analysis (reference value: 8.5 +/- 1.6%); format: functional
SW-620 [5] = experiment: Induction of cell cycle arrest in human SW620 cells assessed as G2/M phase cells at 5 uM after 48 hrs by PI-staining based flow cytometric analysis (reference value: 8.5 +/- 1.6%); format: functional
SW-620 [6] = experiment: Induction of cell cycle arrest in human SW620 cells assessed as S phase cells at 10 uM after 48 hrs by PI-staining based flow cytometric analysis (reference value: 41.6 +/- 0.3%); format: functional
SW-620 [7] = experiment: Induction of cell cycle arrest in human SW620 cells assessed as S phase cells at 5 uM after 48 hrs by PI-staining based flow cytometric analysis (reference value: 41.6 +/- 0.3%); format: functional
SW-620 [8] = experiment: Induction of cell cycle arrest in human SW620 cells assessed as G1 phase cells at 10 uM after 48 hrs by PI-staining based flow cytometric analysis (reference value: 49.9 +/- 1.4%); format: functional
SW-620 [9] = experiment: Induction of cell cycle arrest in human SW620 cells assessed as G1 phase cells at 5 uM after 48 hrs by PI-staining based flow cytometric analysis (reference value: 49.9 +/- 1.4%); format: functional
SW-620 [10] = experiment: Induction of cell cycle arrest in human SW620 cells assessed as subG1 phase cells at 10 uM after 48 hrs by PI-staining based flow cytometric analysis (reference value: 5.8 +/- 0.3%); format: functional
SW-620 [11] = experiment: Induction of cell cycle arrest in human SW620 cells assessed as subG1 phase cells at 5 uM after 48 hrs by PI-staining based flow cytometric analysis (reference value: 5.8 +/- 0.3%); format: functional
SW-620 [12] = experiment: Induction of cell cycle arrest in human SW620 cells assessed as G2/M phase cells at 5 uM after 24 hrs by PI-staining based flow cytometric analysis (reference value: 9.3 +/- 2.6%); format: functional
SW-620 [13] = experiment: Induction of cell cycle arrest in human SW620 cells assessed as S phase cells at 10 uM after 24 hrs by PI-staining based flow cytometric analysis (reference value: 38.3 +/- 0.4%); format: functional
SW-620 [14] = experiment: Induction of cell cycle arrest in human SW620 cells assessed as S phase cells at 5 uM after 24 hrs by PI-staining based flow cytometric analysis (reference value: 38.3 +/- 0.4%); format: functional
SW-620 [15] = experiment: Induction of cell cycle arrest in human SW620 cells assessed as G1 phase cells at 10 uM after 24 hrs by PI-staining based flow cytometric analysis (reference value: 52.6 +/- 2.3%); format: functional
SW-620 [16] = experiment: Induction of cell cycle arrest in human SW620 cells assessed as G1 phase cells at 5 uM after 24 hrs by PI-staining based flow cytometric analysis (reference value: 52.6 +/- 2.3%); format: functional
HeLa = experiment: Cytotoxicity against human HeLa cells after 72 hrs by MTT assay; format: functional, cell-based; conditions: Homo sapiens, HeLa, 72 h
Summary of the method: (§2)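 Cells seeded at 3000-6000 per well on day 0, according to cell line doubling time. Compound added in five 10-fold dilutions, 72-h incubation, then MTT colorimetric read-out. Absorbances converted to percentage growth by NCI formulae. IC50 obtained by linear regression between the concentrations bracketing PG 50; ">100" assigned when no concentration reaches it. Quadruplicate points, three independent experiments.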

MIA PaCa-2 = experiment: Cytotoxicity against human MIAPaCa2 cells after 72 hrs by MTT assay; format: functional, cell-based; conditions: Homo sapiens, MIA PaCa-2, 72 h; summary of the method: as §2
WI-38 = experiment: Cytotoxicity against human WI38 cells after 72 hrs by MTT assay; format: cell-based; conditions: Homo sapiens, WI-38, 72 h; summary of the method: as §2
SW-620 [17] = experiment: Cytotoxicity against human SW620 cells after 72 hrs by MTT assay; format: functional, cell-based; conditions: Homo sapiens, SW-620, 72 h; summary of the method: as §2
MCF7 = experiment: Cytotoxicity against human MCF7 cells after 72 hrs by MTT assay; format: functional, cell-based; conditions: Homo sapiens, MCF7, 72 h; summary of the method: as §2
SK-BR-3 = experiment: Cytotoxicity against human SKBR3 cells after 72 hrs by MTT assay; format: functional, cell-based; conditions: SK-BR-3, 72 h; summary of the method: as §2
SW-620 [18] = experiment: Induction of cell cycle arrest in human SW620 cells assessed as subG1 phase cells at 10 uM after 24 hrs by PI-staining based flow cytometric analysis (reference value: 18.1 +/- 3.8%); format: functional
SW-620 [19] = experiment: Induction of cell cycle arrest in human SW620 cells assessed as subG1 phase cells at 5 uM after 24 hrs by PI-staining based flow cytometric analysis (reference value: 18.1 +/- 3.8%); format: functional

Structure (SMILES): CC(=O)Nc1ccc(NC(=O)c2cc3ccccc3o2)cn1
- Activity (SW-620 [1]): 25.3%
- Activity (SW-620 [2]): Active
- Activity (SW-620 [3]): Active
- Activity (SW-620 [4]): 9.5%
- Activity (SW-620 [5]): 11.2%
- Activity (SW-620 [6]): 45.4%
- Activity (SW-620 [7]): 44.9%
- Activity (SW-620 [8]): 45.2%
- Activity (SW-620 [9]): 43.9%
- Activity (SW-620 [10]): 4.3%
- Activity (SW-620 [11]): 4.7%
- Activity (SW-620 [12]): 10.7%
- Activity (SW-620 [13]): 31.4%
- Activity (SW-620 [14]): 42.6%
- Activity (SW-620 [15]): 43.5%
- Activity (SW-620 [16]): 46.8%
- IC50 (HeLa): 0.9 µM
- IC50 (MIA PaCa-2): 3.1 µM
- IC50 (WI-38): 0.4 µM
- IC50 (SW-620 [17]): 1.1 µM
- IC50 (MCF7): 7.6 µM
- IC50 (SK-BR-3): 59.8 µM
- Activity (SW-620 [18]): 18.2%
- Activity (SW-620 [19]): 18.1%

Structure (SMILES): N#Cc1ccc(NC(=O)c2cc3ccccc3o2)cc1
- IC50 (HeLa): 7.6 µM
- IC50 (MIA PaCa-2): 27.1 µM
- IC50 (WI-38): 7.9 µM
- IC50 (SW-620 [17]): 7.4 µM
- IC50 (MCF7): 7.6 µM
- IC50 (SK-BR-3): 34.2 µM

Structure (SMILES): N#Cc1ccc(NC(=O)c2cc3ccccc3o2)nc1
- IC50 (HeLa): 23.9 µM
- IC50 (MIA PaCa-2): 44.7 µM
- IC50 (WI-38): 52.4 µM
- IC50 (SW-620 [17]): 69.2 µM
- IC50 (MCF7): 5.3 µM
- IC50 (SK-BR-3): > 100 µM

Structure (SMILES): CC(=O)Nc1ccc(NC(=O)c2cc3ccccc3o2)cc1
- IC50 (HeLa): 77.3 µM
- IC50 (MIA PaCa-2): > 100 µM
- IC50 (WI-38): 71.2 µM
- IC50 (SW-620 [17]): > 100 µM
- IC50 (MCF7): 45.1 µM
- IC50 (SK-BR-3): > 100 µM

— ChEMBL document CHEMBL2311305, “Antiproliferative potency of novel benzofuran-2-carboxamides on tumour cell lines: cell death mechanisms and determination of crystal structure” (Eur J Med Chem, 2013)
